Laboratory results: ChEMBL document CHEMBL2311457, “Identification of bacteria-selective threonyl-tRNA synthetase substrate inhibitors by structure-based design” (J Med Chem, 2013)
pKi: −log10 of the molar value. Values after ≈ are worked out from the molar mass of the structure shown.

Legend:
Threonine--tRNA ligase = target: T1, Threonine--tRNA ligase (Yersinia pestis, UniProt Q8ZDW5); experiment: Binding affinity to Yersinia pestis ThrRS by coupled spectrophotometry
T1 sequence (Q8ZDW5 whole entry): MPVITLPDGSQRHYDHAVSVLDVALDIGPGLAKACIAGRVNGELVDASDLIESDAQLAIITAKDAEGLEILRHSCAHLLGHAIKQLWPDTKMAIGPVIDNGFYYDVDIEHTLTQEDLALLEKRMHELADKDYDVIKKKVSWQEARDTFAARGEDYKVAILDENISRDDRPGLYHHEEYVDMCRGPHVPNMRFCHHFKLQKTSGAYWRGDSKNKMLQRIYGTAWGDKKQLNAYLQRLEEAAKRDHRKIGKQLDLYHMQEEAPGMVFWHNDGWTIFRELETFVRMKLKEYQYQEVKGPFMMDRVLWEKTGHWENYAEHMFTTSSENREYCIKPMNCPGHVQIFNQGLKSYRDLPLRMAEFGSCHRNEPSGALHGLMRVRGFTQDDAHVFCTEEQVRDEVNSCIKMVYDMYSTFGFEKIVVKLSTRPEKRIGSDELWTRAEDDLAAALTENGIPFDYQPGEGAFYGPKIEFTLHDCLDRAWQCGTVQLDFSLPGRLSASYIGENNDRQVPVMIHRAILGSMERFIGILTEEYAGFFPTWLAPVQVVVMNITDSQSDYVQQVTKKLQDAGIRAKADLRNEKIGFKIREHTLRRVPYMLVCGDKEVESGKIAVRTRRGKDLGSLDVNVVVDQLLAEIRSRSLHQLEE
Procedure, shortened: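 Coupled spectrophotometric (MESG) readout of pyrophosphate release during adenylation; L-serine 200 mM as surrogate substrate, 4 mM ATP, 5 nM enzyme, Tris pH 7.6, MgCl₂, KCl, DTT, 2% DMSO. Inhibitor 16-point 2-fold series, 50 μM–1.5 nM, normalised to no-inhibitor and no-enzyme controls. IC50 from 4-parameter fit; Ki by bisubstrate Cheng–Prusoff.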

[1] = Binding affinity to Burkholderia thailandensis ThrRS by coupled spectrophotometry
[2] = Binding affinity to Escherichia coli ThrRS by coupled spectrophotometry
Procedure, shortened: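 Coupled spectrophotometric assay following pyrophosphate released during ATP-dependent adenylation, read out through MESG with inorganic pyrophosphatase and purine nucleoside phosphorylase. Buffer was 60 mM Tris pH 7.6, 10 mM MgCl₂, 20 mM KCl, 0.5 mM DTT, 2% DMSO, with 4 mM ATP, 200 mM L-serine as surrogate substrate and 5 nM enzyme.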

[3] = system: Burkholderia thailandensis; experiment: Antimicrobial activity against isogenic amrAB-oprA/bpeAB-oprB double knockout Burkholderia thailandensis E264 measured after overnight incubation by alamarBlue assay; format: functional
[4] = system: Burkholderia thailandensis; experiment: Antimicrobial activity against wild type Burkholderia thailandensis E264 measured after overnight incubation by alamarBlue assay; format: functional
Haemophilus influenzae = experiment: Antimicrobial activity against wild type Haemophilus influenzae ATCC 31517 measured after overnight incubation by alamarBlue assay; format: functional
Procedure, shortened: (§1)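 Broth microdilution per CLSI; DMSO stocks at 6.4 mg/mL, serially diluted and added 1:50 to inoculated medium for final 0.063–128 μg/mL. Inoculum about 5 × 10⁵ CFU/mL, checked by plating. Overnight at 37 °C; H. influenzae grown in Haemophilus test medium broth with 5% CO₂. alamarBlue added for 1 h; MIC read as the lowest concentration with no visible color change.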

Escherichia coli [5] = experiment: Antimicrobial activity against Escherichia coli BW25113 expressing TolC Leu13-Ala480 deletion mutant measured after overnight incubation by alamarBlue assay; format: functional
Escherichia coli [6] = experiment: Antimicrobial activity against Escherichia coli BAS849 expressing Imp Thr332-Tyr354 deletion mutant measured after overnight incubation by alamarBlue assay; format: functional
Escherichia coli [7] = experiment: Antimicrobial activity against wild type Escherichia coli ATCC 25922 measured after overnight incubation by alamarBlue assay; format: functional; procedure, shortened: as §1
[8] = target: T2, Threonine--tRNA ligase 1, cytoplasmic (Homo sapiens, UniProt P26639); experiment: Binding affinity to human cytoplasmic ThrRS by coupled spectrophotometry
T2 sequence (P26639 whole entry): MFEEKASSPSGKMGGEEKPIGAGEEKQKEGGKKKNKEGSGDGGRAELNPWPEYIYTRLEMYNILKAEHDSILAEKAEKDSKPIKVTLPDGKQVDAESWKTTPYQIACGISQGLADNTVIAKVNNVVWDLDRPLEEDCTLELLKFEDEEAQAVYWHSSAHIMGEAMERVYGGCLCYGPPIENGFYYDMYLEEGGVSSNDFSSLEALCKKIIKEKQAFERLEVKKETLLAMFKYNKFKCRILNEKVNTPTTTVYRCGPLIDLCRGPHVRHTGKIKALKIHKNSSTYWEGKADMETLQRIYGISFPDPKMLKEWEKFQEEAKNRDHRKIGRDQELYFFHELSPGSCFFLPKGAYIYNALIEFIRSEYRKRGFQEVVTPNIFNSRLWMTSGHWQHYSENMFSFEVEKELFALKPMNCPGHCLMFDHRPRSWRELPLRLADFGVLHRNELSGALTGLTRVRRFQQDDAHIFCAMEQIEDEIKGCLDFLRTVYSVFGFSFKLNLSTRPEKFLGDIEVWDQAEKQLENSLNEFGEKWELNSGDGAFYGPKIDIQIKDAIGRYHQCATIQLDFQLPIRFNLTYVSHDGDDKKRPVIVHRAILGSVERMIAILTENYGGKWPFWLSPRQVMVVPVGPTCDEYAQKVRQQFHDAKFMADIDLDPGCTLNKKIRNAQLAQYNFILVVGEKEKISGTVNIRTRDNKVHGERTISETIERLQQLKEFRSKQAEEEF

SMILES | pKi (Threonine--tRNA ligase) | pKi [1] | pKi [2] | MIC [3] [µg/mL] | MIC [4] [µg/mL] | MIC (Haemophilus influenzae) [µg/mL] | MIC (Escherichia coli [5]) [µg/mL] | MIC (Escherichia coli [6]) [µg/mL] | MIC (Escherichia coli [7]) [µg/mL] | pKi [8]
Cc1n[nH]c2ccc(-c3cccc(S(=O)(=O)NC(=O)[C@@H](N)[C@@H](C)O)c3)cc12 | 7.08 | 6.84 | 6.90 |  |  |  |  |  |  | 
C[C@@H](O)[C@H](N)C(=O)NS(=O)(=O)N1CCc2ccc(-c3ncnc4[nH]ccc34)cc2C1 | 8.24 | 8.40 | 8.02 |  |  |  |  |  |  | 
C[C@@H](O)[C@H](N)C(=O)NS(=O)(=O)OC[C@@H]1O[C@H](n2cnc3c(N)ncnc32)[C@@H](O)[C@H]1O | 8.01 | 8.55 | 7.88 | 64 (≈ 143 µM) | > 128 | > 128 | > 128 | > 128 | > 128 | 
C[C@@H](O)[C@H](O)C(=O)NS(=O)(=O)/C=C/c1cccc(-c2cc(N)ncn2)c1 | < 4.30 |  | < 4.30 |  |  |  |  |  |  | < 4.30
Cc1nc(N)c2ccc(-c3cccc(S(=O)(=O)NC(=O)[C@@H](N)[C@@H](C)O)c3)cc2n1 | 8.03 | 7.91 | 7.76 |  |  |  |  |  |  | 
C[C@@H](O)[C@H](N)C(=O)NS(=O)(=O)c1ccc2ccc(-c3ncnc4[nH]ccc34)cc2c1 | 8.74 | 9.22 | 8.62 | 32 (≈ 75.2 µM) | > 128 | 16 (≈ 37.6 µM) | 16 (≈ 37.6 µM) | > 128 | > 128 | 
C[C@@H](O)[C@H](N)CNS(=O)(=O)c1cccc(-c2ccc3c(N)nc(Cl)nc3c2)c1 | < 4.30 |  | < 4.30 |  |  |  |  |  |  | < 4.30
C[C@@H](O)[C@H](N)C(=O)NS(=O)(=O)c1ccc(Oc2ccccc2)cc1 | 4.48 | 3.71 | 4.44 |  |  |  |  |  |  | 
C[C@@H](O)[C@H](N)C(=O)NS(=O)(=O)/C=C/c1cccc(-c2cc(N)ncn2)c1 | 8.74 | 8.96 | 8.57 | 32 (≈ 84.8 µM) | > 128 | 8 (≈ 21.2 µM) | 64 (≈ 170 µM) | > 128 | > 128 | 
C[C@@H](O)[C@H](N)C(=O)NS(=O)(=O)c1cccc(-c2ccc3c(N)nc(Cl)nc3c2)c1 | 9.15 | 9.52 | 9.10 | 32 (≈ 73.4 µM) | > 128 | 8 (≈ 18.4 µM) | 16 (≈ 36.7 µM) | 128 (≈ 294 µM) | > 128 | 
C[C@@H](O)[C@H](N)C(=O)NNc1cccc(-c2ccc3c(N)nc(Cl)nc3c2)c1 | 7.15 | 7.47 | 6.87 |  |  |  |  |  |  | 
C[C@@H](O)[C@H](N)C(=O)NS(=O)(=O)c1cccc(-c2ccc3[nH]ncc3c2)c1 | 6.88 | 6.79 | 6.74 |  |  |  |  |  |  | < 4.30
C[C@@H](O)[C@H](N)C(=O)N(C)S(=O)(=O)c1cccc(-c2ccc3c(c2)CNC3=O)c1 | < 4.30 |  | < 4.30 |  |  |  |  |  |  | < 4.30
C[C@@H](O)[C@H](N)C(=O)NS(=O)(=O)c1ccc2ccc(-c3cc(N)ncn3)cc2c1 | 8.70 | 9.15 | 8.57 | 4 (≈ 9.96 µM) | > 128 | 4 (≈ 9.96 µM) | 64 (≈ 159 µM) | > 128 | > 128 | 
C[C@@H](O)[C@H](N)C(=O)NS(=O)(=O)c1cccc(-c2ccc3c(N)nc(N)nc3c2)c1 | 8.09 | 8.54 | 7.97 | 4 (≈ 9.6 µM) | > 128 | 32 (≈ 76.8 µM) | 64 (≈ 154 µM) | > 128 | > 128 | 
C[C@@H](O)[C@H](N)C(=O)NS(=O)(=O)c1cccc(-c2ccc3c(N)nccc3c2)c1 | 6.94 | 7.05 | 7.05 |  |  |  |  |  |  | 
C[C@@H](O)[C@H](N)C(=O)NCc1cccc(-c2ccc3c(N)nc(Cl)nc3c2)c1 | 6.36 | 6.85 | 6.48 |  |  |  |  |  |  | 
CC(C)[C@@H](O)[C@H](N)C(=O)NS(=O)(=O)/C=C/c1cccc(-c2cc(N)ncn2)c1 | 7.65 | 6.23 | 7.49 |  |  |  |  |  |  | 
C[C@@H](O)[C@H](N)C(=O)NS(=O)(=O)c1cccc(-c2ccc3[nH]nc(Cl)c3c2)c1 | 7.41 | 7.11 | 7.28 |  |  |  |  |  |  | 
C[C@@H](O)[C@H](N)C(=O)NS(=O)(=O)c1cccc(-c2ccc3c(N)nc(Cl)cc3c2)c1 | 7.60 | 7.64 | 7.70 |  |  |  |  |  |  | 
C[C@@H](O)[C@H](N)C(=O)NS(=O)(=O)c1cccc(-c2ccc3c(N)ncnc3c2)c1 | 8.66 | 9.05 | 8.54 | 8 (≈ 19.9 µM) | > 128 | 16 (≈ 39.9 µM) | 64 (≈ 159 µM) | > 128 | > 128 | 
C[C@@H](O)[C@H](N)C(=O)NS(=O)(=O)c1cccc(-c2ccc3c(c2)CNC3=O)c1 | 8.41 | 8.13 | 8.11 |  |  |  |  |  |  | 
C[C@@H](N)[C@H](N)C(=O)NS(=O)(=O)/C=C/c1cccc(-c2cc(N)ncn2)c1 | < 4.30 |  | < 4.30 |  |  |  |  |  |  | 
CC[C@@H](O)[C@H](N)C(=O)NS(=O)(=O)/C=C/c1cccc(-c2cc(N)ncn2)c1 | 8.57 | 7.85 | 8.37 |  |  |  |  |  |  | 
